# HUVEC prolif 384 – human endothelial cell proliferation inhibition; HUVEC proliferation, CellTiter-Glo luminescence, 72 h; stronger effect = lower value; viability, % at 10 µM (by protocol); actives 1.1% (n = 86,000);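 active means viability at or below 30%; inactive means viability above 30%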
# Lung fibro prol – blocks proliferation of human lung fibroblasts. LL 47 human lung fibroblast viability, ATP luminescence; stronger effect = lower value. viability, % at 10 µM. actives 1.1% (n = 85,000);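 active means viability at or below 50% in the single dose screen; inactive means viability above 50%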;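 further: compound exposure lasted 72 h before the ATP readout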
#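 Material: human LL 47 lung fibroblast cells; quantity: 1,150 cells/well; medium: IMEM plus 15% FBS; doses: 0.1% DMSO in all compound wells; timing: overnight attachment after seeding, then 72 h compound exposure at 37 °C; detection: CellTiter-Glo luminescence; measure: % viability of median cell-only signal; controls: cell-only wells, no compound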
# H69AR growth 86K – growth inhibitors of human H69AR lung tumor cells; H69AR lung tumor viability, ATP luminescence, 72 h; stronger effect = lower value; viability, % at 10 µM; actives 6% (n = 85,000); AID 598;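 active means viability at or below 40%; inactive means viability above 40%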;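 further: multidrug resistant small cell line overexpressing MRP-1 efflux transporter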
# bCat KO growth – beta-catenin-lacking colon tumor cell growth suppression | HCT116 beta-catenin knockout viability, CellTiter-Glo, 60 h; stronger effect = lower value | viability, % at 10 µM | actives 1.5% (n = 140,000) | AID 818;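 active means viability at or under a set limit, the compound median less 4 SD, cut at about 6% in these data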
# HCT116 PTEN-null – PTEN-deleted cell growth suppression; HCT116 PTEN-null viability, CellTiter-Glo, 60 h; stronger effect = lower value; viability, % at 10 µM; actives 1.2% (n = 140,000); AID 827;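 active means viability at or below a set limit, 4 SD under the median of all tested compounds, cut at about 3.7% in these data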;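 further: PTEN knockout HCT116 line with beta catenin targeted HCT116 as companion control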
# Hits are given with their value; i = inactive; nt = not tested or not shown. This excerpt belongs to a sample that is enriched for hits.
SMILES,HUVEC prolif 384,Lung fibro prol,H69AR growth 86K,bCat KO growth,HCT116 PTEN-null
O=C(CSc1ccccc1)Nc1ccc(N2CCOCC2)cc1,i,i,6.8,i,i
CN1CCc2c(sc3nc(SCC(=O)N4CCOCC4)nc(N)c23)C1,i,i,i,i,i
Cc1cc(NC(=O)CSc2nc3ccccc3n2CC(=O)N2CCCCC2)no1,i,i,i,i,i
Cc1ccccc1N=Nc1ccc(O)c2ncccc12,nt,nt,nt,i,i
COc1ccc(C(CCN(Cc2ccc(OC)c(OC)c2)C(C)=O)c2ccccc2)cc1 (stereo not drawn),nt,nt,nt,i,i
Cc1ccc(C(c2sc3nc(C)nn3c2O)N2CCOCC2)cc1 (stereo not drawn),i,i,i,i,i
CCCOc1ccccc1C1CC(=O)NC2=C1C(=O)CCC2 (stereo not drawn),i,i,i,i,i
COc1ccc(N2C(=O)/C(=C/c3ccc([N+](=O)[O-])cc3)C=C2c2ccccc2)cc1,i,i,20.6,i,i
COc1ccccc1NC(=O)C(Sc1ccccc1)c1ccccc1 (stereo not drawn),nt,nt,nt,i,i
CCOC(=O)C(C)CC(C)C(=O)N1CCOCCOCCN(C(=O)C(C)CC(C)C(=O)OCC)CCOCC1 (stereo not drawn),i,i,i,i,i
COc1ccccc1N1CCN(CC(=O)Nc2cc(C)nn2-c2nc(C)cc(C)n2)CC1,i,37,19,nt,nt
Cc1cc(C(=O)c2ccccc2)c(NC(=O)CN2CCOCC2)s1,nt,nt,nt,i,i
COC(=O)c1cccc(NS(=O)(=O)c2ccc(OC)c(OC)c2)c1C,i,i,i,i,i
CC1CCN(c2c(NCC3CCC(C(=O)N4CCCC(C)C4)CC3)c(=O)c2=O)CC1 (stereo not drawn),i,i,i,i,i
COC(=O)CC1Oc2ccc(C)cc2NC1=O (stereo not drawn),i,i,i,i,i
CC(C)C1Cc2c(sc3[nH]c(=S)n(Cc4ccccc4)c(=O)c23)CO1 (stereo not drawn),7.0,i,25.4,i,i
CCOC(=O)c1[nH]c2ccc(F)cc2c1NC(=O)C(C)N1CCc2cc(OC)c(OC)cc2C1 (stereo not drawn),i,i,2.4,i,i
COCCCNC(=O)c1cc(OC)c(OC)c(OC)c1,i,i,i,i,i
COc1cc(Nc2ccccc2Cl)c([N+](=O)[O-])nc1[N+](=O)[O-],i,i,16.6,i,i
COc1ccc2c(c1OC)C(=O)OC2Nc1nc(-c2cc3ccccc3oc2=O)cs1 (stereo not drawn),nt,nt,nt,i,i
CCc1cc2c(NCc3ccco3)ncnc2s1,i,i,i,i,i
O=C(CC1N=C2c3ccccc3N=C(SCc3ccc(F)cc3)N2C1=O)NCc1ccco1 (stereo not drawn),i,i,38,i,i
COC(=O)c1ccc(-c2ncc(-c3cccc4ccccc34)o2)cc1,i,i,35.8,i,i
O=C(CN(C1CC1)S(=O)(=O)c1ccc(S(=O)(=O)N2CCCCCC2)cc1)Nc1ccccc1,i,i,37,i,i
Cc1ccccc1C(=O)NC1CCN(CC(=O)Nc2nccs2)CC1,i,i,16,i,i
SMILES,HUVEC prolif 384,Lung fibro prol,H69AR growth 86K,bCat KO growth,HCT116 PTEN-null
CC(C)c1ccc(C(=O)NCCCN2CCN(CCCNC(=O)c3ccc(C(C)C)cc3)CC2)cc1,nt,nt,nt,1.5,2.0
COc1cc(NC(=O)c2ccco2)c(OC)cc1NC(=O)Nc1ccc(Cl)cc1,i,i,11,i,i
CCCN(CCO)Cc1cccc(Br)c1,i,38,i,i,i
Cc1ccccc1OCC(=O)N/N=C/c1ccco1,i,i,i,i,i
Cc1ccc(C2CC(c3ccccc3C)n3nc(N)nc3N2)cc1 (stereo not drawn),i,i,i,i,i
O=C(CN1CCCN(S(=O)(=O)c2ccc(Br)cc2)CC1)Nc1ccc2c(c1)OCO2,i,i,11.8,i,i
Cc1nc(-c2ccccc2)nc2[nH]c(-c3ccccc3)cc(=O)c12,i,i,15,i,i
CCOc1ccc(-c2[nH]ncc2-c2ccc(OC)c(OC)c2)c(O)c1,i,i,14,i,i
O=C1CCn2nc(-c3ccc(Cl)cc3)cc2N1,17.1,i,i,i,i
Cc1sc2nc(SCC(=O)N3CCCCC3)[nH]c(=O)c2c1C,i,i,i,i,i
CC1=C(C)/C(=N/OC(=O)c2cccc([N+](=O)[O-])c2)C=CC1=O,i,i,10.9,1.6,1.7
CCOC(=O)c1c(NC(=S)Nc2ccccc2)sc(C)c1C,i,i,i,i,i
CCCC(=O)N(c1ccc2oc(C)c(C(C)=O)c2c1)S(=O)(=O)c1ccc(C)c([N+](=O)[O-])c1,nt,nt,nt,i,i
O=C(Nc1cccc(-c2cn3ccccc3n2)c1)c1cc2ccccc2oc1=O,nt,nt,nt,2.8,1.8
Cc1cccc(OCC(=O)Nc2cc(C)ccc2O)c1,i,i,24,i,i
COc1cccc(C(=O)Nc2ncc3c(n2)CC(C)(C)CC3=O)c1,i,i,i,i,i
O=C(CSc1nc(-c2ccco2)cc(C(F)(F)F)n1)NC1CCCC1,i,i,i,i,i
OCc1ccnc2c(O)cccc12,nt,nt,nt,3.2,2.9
O=C(OCn1ncc(Br)c(Br)c1=O)c1ccccc1Cl,2.6,2.7,1.2,1.5,2.0
O=C(OCn1ncc(Br)c(Br)c1=O)c1ccc(F)cc1,2.3,1.9,1.8,0.8,0.6
C=C(C(=O)c1ccccc1)C(C)C(=C)C(=O)c1ccccc1,nt,nt,nt,2.4,1.4
CCCCn1c(NC(=S)Nc2ccccc2)nc2ccccc21,nt,nt,nt,i,i
CCOc1cccc(C(=O)Nc2cccc(-c3nnc(-c4ccccc4)o3)c2)c1,i,i,15,i,i
c1ccc2c(c1)ncn2Cc1nnc2sc(-c3ccc4c(c3)OCO4)nn12,i,i,i,i,i
N#CCSc1nnc(-c2ccccc2)c(-c2ccccc2)n1,nt,nt,nt,i,i
SMILES,HUVEC prolif 384,Lung fibro prol,H69AR growth 86K,bCat KO growth,HCT116 PTEN-null
COc1ccc(/C=C/C(=O)NCCCc2ccccc2)cc1,nt,nt,nt,i,i
O=C(/C=C/c1ccc(OCc2ccccc2)c(OCc2ccccc2)c1)c1cccnc1,nt,nt,nt,1.5,1.6
COc1ccc(-n2cnc3cc(NS(=O)(=O)c4ccccc4)ccc32)cc1,i,i,i,i,i
COc1cccc(OCc2nc3ncc(Br)cc3[nH]2)c1,i,47,25,i,i
C/C=C(\C)CN1CCN(c2ccccc2F)CC1,i,i,i,i,i
O=C(CSCc1ccccc1Br)NC1CC1,nt,nt,nt,i,i
C=C(C)COc1ccc(-c2[nH]ncc2-c2ccccc2OC)c(O)c1,i,i,6.0,i,i
Cn1cc(C(=O)NC2CCCCCCC2)c(=O)c2cc(S(=O)(=O)N3CCCC3)ccc21,i,49,32,i,i
O=C(CN1CCN(c2nc(-c3ccc(F)cc3)cs2)CC1)Nc1ccc2c(c1)OCO2,i,i,40.0,i,i
Cc1cc(C)n2nc(SCC(=O)N/N=C/c3cccc(Br)c3)nc2n1,nt,nt,nt,i,i
